# Data: ChEMBL document CHEMBL1144374, “Design, synthesis and biological evaluation of novel, simplified analogues of laulimalide: modification of the side chain” (Bioorg Med Chem Lett, 2005)
# Experiments:
# Format in all cases: cell-based
# [1] = Inhibitory concentration measured in term of cytotoxicity against human A2780/AD10 cells; details: A2780 ADR
# Outline: (§1)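 Human ovarian carcinoma A2780 cells and the drug-resistant A2780/AD10 subline were exposed to compounds for three days. Growth was read by MTT cell proliferation assay. IC50 values are means ± standard error of at least four independent experiments. Compounds were scored not active when there was no activity below 50 µM.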
# [2] = Inhibitory concentration of compound required for exhibiting cytotoxic effect on human A2780 cells; outline: as §1
# [3] = Inhibitory concentration of compound required for exhibiting cytotoxic effect on human A2780 cells; na = not active below 50 uM; outline: as §1
# [4] = Inhibitory concentration measured in term of cytotoxicity against human A2780/AD10 cells; na = not active below 50 uM; details: a2780 adr; outline: as §1
# [5] = Inhibitory concentration of compound required for exhibiting cytotoxic effect on human A2780 cells; no. of experiment=4
# Outline: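 Human ovarian carcinoma A2780 cells exposed to drugs for three days. Growth was read by MTT (3-(4,5-dimethylthiazol-2-yl)-2,5-diphenyltetrazolium bromide) cell proliferation assay and IC50 determined. Values are means ± standard error of at least four independent experiments.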
SMILES,IC50 [1] [µM],IC50 [2] [µM],IC50 [3],IC50 [4],IC50 [5] [µM]
C=C1CCC[C@@H]2CC=C[C@@H](C/C=C\C(=O)O[C@H](CO)C[C@@H]3O[C@H]3[C@@H](O)C1)O2,44,40,–,–,–
C=C1CCC[C@@H]2CC=C[C@@H](C/C=C\C(=O)O[C@H]([C@@H](O)/C=C/c3csc(C)n3)C[C@@H]3O[C@H]3[C@@H](O)C1)O2,–,–,Not Active,Not Active,–
C=C1CCC[C@@H]2CC=C[C@@H](C/C=C\C(=O)O[C@H]([C@@H](O)/C=C/[C@@H]3CC(C)=CCO3)C[C@@H]3O[C@H]3[C@@H](O)C1)O2,0.074,0.05,–,–,–
C=C1CCC[C@@H]2CC=C[C@@H](C/C=C\C(=O)O[C@H]([C@@H](O)/C=C/C3CCCCC3)C/C=C/[C@@H](O)C1)O2,–,–,Not Active,Not Active,–
C=C1CCC[C@@H]2CC=C[C@@H](C/C=C\C(=O)O[C@H]([C@@H](O)/C=C/C3CCCCC3)C[C@@H]3O[C@H]3[C@@H](O)C1)O2,8.3,9,–,–,–
C=C1CCC[C@@H]2CC=C[C@@H](C/C=C\C(=O)O[C@H](CO)C/C=C/[C@@H](O)C1)O2,–,–,Not Active,Not Active,–
C=C1CCC[C@@H]2CC=C[C@@H](C/C=C\C(=O)O[C@H]([C@@H](O)/C=C/[C@@H]3CC(C)=CCO3)C/C=C/[C@@H](O)C1)O2,1.1,0.43,–,–,–
C=C1CCC[C@@H]2CC=C[C@@H](C/C=C\C(=O)O[C@H]([C@@H](O)/C=C/c3csc(C)n3)C/C=C/[C@@H](O)C1)O2,–,–,Not Active,Not Active,–
C=C/C=C\[C@H](C)[C@H](OC(N)=O)[C@@H](C)[C@H](O)[C@@H](C)C/C(C)=C\[C@H](C)[C@@H](O)[C@@H](C)/C=C\[C@@H](O)C[C@@H]1OC(=O)[C@H](C)[C@@H](O)[C@H]1C [DISERMOLIDE],0.1,–,–,–,0.01
C=C1C[C@H](C)C[C@@H]2CC=C[C@@H](C/C=C\C(=O)O[C@H]([C@@H](O)/C=C/[C@@H]3CC(C)=CCO3)C[C@@H]3O[C@H]3[C@@H](O)C1)O2 [FIJIANOLIDE B],0.0075,0.0034,–,–,–
CC(=O)O[C@H]1C(=O)[C@@]2(C)[C@H]([C@H](OC(=O)c3ccccc3)[C@]3(O)C[C@H](OC(=O)[C@H](O)[C@@H](NC(=O)c4ccccc4)c4ccccc4)C(C)=C1C3(C)C)[C@]1(OC(C)=O)CO[C@@H]1C[C@@H]2O [PACLITAXEL],1.5,–,–,–,0.0011
